Measured values from ChEMBL document CHEMBL1124370 (1989).
The source made the active and inactive calls. No cut-off for these calls is given here.

Tests used:
[1] = test system: Rattus norvegicus; test: […] inhibition of sorbitol accumulation in rat sciatic nerves at 5*10e-6 M concentration; format: functional, Sciatic nerve; conditions: in the assay text read “In vitro” for “In vivo”
Method in brief: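 Sciatic nerves from male Sprague-Dawley rats (200–250 g), removed after CO2 euthanasia, incubated ex vivo for 3 h at 37 °C under 95% air/5% CO2 in Hank's salts buffer, pH 7.4, with 50 mM glucose and 5 × 10^-6 M test compound. Triplicate incubations; nerve sorbitol measured in duplicate by spectrofluorometric assay. Reported as % inhibition of sorbitol accumulation.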

[2] = test system: Rattus norvegicus; test: In vivo inhibition of galactitol accumulation in the sciatic nerves of rat at a dose of 4 mg/kg/day; format: functional; conditions: Sciatic nerve
[3] = test system: Rattus norvegicus; test: In vivo inhibition of galactitol accumulation in the diaphragm of rat at a dose of 4 mg/kg/day; format: functional
[4] = biological target: Aldo-keto reductase family 1 member B1 (Bos taurus) (UniProt P16116); test: Inhibition of aldose reductase in partially purified bovine lens preparation at 10e-6 M.
Method in brief: (§1)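 Aldose reductase partially purified from bovine lens, with the final chromatographic step of the earlier preparation omitted. Assay run in duplicate with test compound at 1 × 10^-6 M or 1 × 10^-7 M. Reported as % inhibition of enzymatic activity.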

[5] = biological target: Aldo-keto reductase family 1 member B1 (Bos taurus) (UniProt P16116); test: Inhibition of aldose reductase in partially purified bovine lens preparation at 10e-7 M concentration; method in brief: as §1
[6] = test system: Rattus norvegicus; test: […] inhibition of sorbitol accumulation in rat sciatic nerves at 10e-5 M concentration; format: functional, Sciatic nerve
Method in brief: (§2)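 Sciatic nerves were taken from male Sprague-Dawley rats (200–250 g) after CO2 euthanasia. Nerves were incubated 3 h at 37 °C under 95% air/5% CO2 in Hank's salts buffer, pH 7.4, with 50 mM glucose and (0–5)×10^-5 M compound, in triplicate. Nerve sorbitol was measured spectrofluorometrically in duplicate, and the read-out was % inhibition of sorbitol accumulation.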

[7] = test system: Rattus norvegicus; test: In vivo inhibition of sorbitol accumulation in rat sciatic nerves at 10e-6 M concentration; format: functional, Sciatic nerve; method in brief: as §2
[8] = test system: Rattus norvegicus; test: In vivo inhibition of galactitol accumulation in the diaphragm of rat. at a dose of 56 mg/kg/day; NS=not significant; format: functional, organism-based
[9] = test system: Rattus norvegicus; test: In vivo inhibition of galactitol accumulation in the sciatic nerves of rat at a dose of 55 mg/kg/day; NS=not significant; format: functional, organism-based; conditions: Sciatic nerve
[10] = test system: Rattus norvegicus; test: In vivo inhibition of galactitol accumulation in the diaphragm of rat at a dose of 48 mg/kg/day; format: functional
[11] = test system: Rattus norvegicus; test: […] inhibition of sorbitol accumulation in rat sciatic nerves at 10e-6 M concentration; NS=not significant; format: functional; conditions: Sciatic nerve; method in brief: as §2
[12] = test system: Rattus norvegicus; test: In vivo inhibition of galactitol accumulation in the diaphragm of rat. at a dose of 50 mg/kg/day; NS=not significant; format: functional, organism-based
[13] = test system: Rattus norvegicus; test: In vivo inhibition of galactitol accumulation in the sciatic nerves of rat at a dose of 50 mg/kg/day; NS=not significant; format: functional, organism-based; conditions: Sciatic nerve
[14] = test system: Rattus norvegicus; test: In vivo inhibition of galactitol accumulation in the sciatic nerves of rat at a dose of 100 mg/kg/day; format: functional; conditions: Sciatic nerve
[15] = test system: Rattus norvegicus; test: In vivo inhibition of galactitol accumulation in the diaphragm of rat at a dose of 100 mg/kg/day; format: functional
[16] = test system: Rattus norvegicus; test: In vivo inhibition of galactitol accumulation in the sciatic nerves of rat at a dose of 46 mg/kg/day; NS=not significant; format: functional, organism-based; conditions: Sciatic nerve
[17] = test system: Rattus norvegicus; test: […] inhibition of sorbitol accumulation in rat sciatic nerves at 10e-5 M concentration; NS=not significant; format: functional; conditions: Sciatic nerve; method in brief: as §2
[18] = test system: Rattus norvegicus; test: In vivo inhibition of galactitol accumulation in the diaphragm of rat at a dose of 46 mg/kg/day; NS =not significant; format: functional, organism-based
[19] = test system: Rattus norvegicus; test: In vivo inhibition of galactitol accumulation in the sciatic nerves of rat at a dose of 48 mg/kg/day; NS=not significant; format: functional, organism-based; conditions: Sciatic nerve
[20] = test system: Rattus norvegicus; test: In vivo inhibition of galactitol accumulation in the diaphragm of rat. at a dose of 48 mg/kg/day; NS =not significant; format: functional, organism-based
[21] = test system: Rattus norvegicus; test: In vivo inhibition of galactitol accumulation in the sciatic nerves of rat at a dose of 6 mg/kg/day; format: functional; conditions: Sciatic nerve
[22] = test system: Rattus norvegicus; test: In vivo inhibition of galactitol accumulation in the diaphragm of rat vat a dose of 6 mg/kg/day; format: functional
[23] = test system: Rattus norvegicus; test: In vivo inhibition of sorbitol accumulation in rat sciatic nerves at 5*10e-5 M concentration; format: functional, Sciatic nerve; conditions: in the assay text read “In vitro” for “In vivo”; method in brief: as §2
[24] = test system: Rattus norvegicus; test: In vivo inhibition of galactitol accumulation in the diaphragm of ratat a dose of 75 mg/kg/day; format: functional
[25] = test system: Rattus norvegicus; test: In vivo inhibition of galactitol accumulation in the diaphragm of rat. at a dose of 25 mg/kg/day; NS =not significant; format: functional, organism-based
[26] = test system: Rattus norvegicus; test: In vivo inhibition of galactitol accumulation in the sciatic nerves of rat at a dose of 25 mg/kg/day; format: functional; conditions: Sciatic nerve
[27] = test system: Rattus norvegicus; test: In vivo inhibition of galactitol accumulation in the sciatic nerves of rat at a dose of 75 mg/kg/day; format: functional; conditions: Sciatic nerve
[28] = biological target: Aldo-keto reductase family 1 member B1 (Bos taurus) (UniProt P16116); test: […] inhibition of aldose reductase in partially purified bovine lens preparation at 10e-6 M concentration
Method in brief: (§3)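 Enzyme partially purified from bovine lens by a published method, with the final chromatographic step omitted. Test compound was added at 1×10^-6 or 1×10^-7 M. Assays were run in duplicate, and the read-out was % inhibition of enzymatic activity.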

[29] = test system: Rattus norvegicus; test: In vivo inhibition of galactitol accumulation in the sciatic nerves of rat at a dose of 56 mg/kg/day; NS=not significant; format: functional, organism-based; conditions: Sciatic nerve
[30] = biological target: Aldo-keto reductase family 1 member B1 (Bos taurus) (UniProt P16116); test: […] inhibition of aldose reductase in partially purified bovine lens preparation at 10e-7 M concentration; method in brief: as §3

Row | inhibition [4] [%] | inhibition [5] [%] | Compound | Inhibition [1] [%] | Inhibition [6] [%] | Inhibition [7] [%] | other results
1 | 45 | 10 | O=C1NC(=O)[C@@]2(CCOc3ccc(F)cc32)N1 [SORBINIL] | 74 | 96 | 27 | inhibition in vivo at 4 mg/kg/day [2]: 55%; inhibition in vivo at 4 mg/kg/day [3]: 69%
2 | 53 | 5 | COc1ccc2c(/C(=N/S(=O)(=O)c3ccc(Br)cc3)N(C)CC(=O)O)cccc2c1C(F)(F)F |  |  |  | inhibition [8]: inactive; inhibition [9]: inactive
3 | 97 | 82 | COC(=O)N(CC(=O)O)C(=O)c1cccc2c(C(F)(F)F)c(OC)ccc12 |  | 58 |  | inhibition in vivo at 48 mg/kg/day [10]: 54%; inhibition [11]: inactive
4 | 62 | 15 | COc1ccc2c(C(=O)N(CC(=O)O)C(=O)c3ccccc3)cccc2c1C(F)(F)F |  | 31 | 40 | inhibition [12]: inactive; inhibition [13]: inactive
5 | 91 | 61 | COc1ccc2c(C(=O)N(CC(=O)O)C(C)=O)cccc2c1C(F)(F)F |  | 62 | 40 | inhibition in vivo at 100 mg/kg/day [14]: 36%; inhibition in vivo at 100 mg/kg/day [15]: 39%
6 |  | 35 | COc1ccc2c(C(=O)N(CC(=O)O)C(=O)OC(C)C)cccc2c1C(F)(F)F |  |  |  | inhibition [16]: inactive; inhibition [17]: inactive; inhibition [18]: inactive
7 | 90 | 81 | CCCOC(=O)N(CC(=O)O)C(=O)c1cccc2c(C(F)(F)F)c(OC)ccc12 |  | 62 |  | inhibition [19]: inactive; inhibition [20]: inactive; inhibition [11]: inactive
8 |  |  | COc1ccc2c(C(=S)N(C)CC(=O)O)cccc2c1C(F)(F)F [TOLRESTAT] | 76 | 82 |  | inhibition in vivo at 6 mg/kg/day [21]: 53%; inhibition in vivo at 6 mg/kg/day [22]: 80%
9 | 86 | 57 | COc1ccc2c(C(=O)N(C)CC(=O)O)cccc2c1C(F)(F)F |  | 74 | 27 | Inhibition [23]: 89%; inhibition in vivo at 75 mg/kg/day [24]: 27%; inhibition [25]: inactive; inhibition in vivo at 25 mg/kg/day [26]: 33%; inhibition in vivo at 75 mg/kg/day [27]: 56%
10 |  |  | COc1ccc2c(/C(=N/S(=O)(=O)C(F)(F)F)N(C)CC(=O)O)cccc2c1C(F)(F)F | 36 |  |  | inhibition [28]: 94%; Inhibition [23]: 71%; inhibition [8]: inactive; inhibition [29]: inactive; inhibition [30]: 69%
